Results taken from ChEMBL document CHEMBL1149042, “Antihypertensive activity of 6-O-galloyl-D-glucose, a phenolic glycoside from Sapium sebiferum” (1994).
The source made the active and inactive calls. The rule behind the calls is not given here.

Tests used:
Rattus norvegicus [1] = test: Antihypertensive activity in adrenalectomized anesthetized SHR rat assessed as reduction of mean blood pressure at 10 mg/kg, iv; type: functional
In short: (§1)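 Anaesthetized SHR given a single iv bolus. For adrenalectomized rats, bilateral adrenalectomy was done by dorsal approach under ether, with 24 h recovery before use. Sham-operated rats served as controls. Mean arterial pressure was recorded against vehicle-treated controls. Values are mean ± S.D. of 8 animals, and significance was tested by Dunnett's t-test.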

Rattus norvegicus [2] = test: Inhibition of noradrenaline release in sham operated anesthetized SHR rat plasma at 1 mg/kg, iv after 20 mins; type: functional
In short: (§2)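 Plasma was sampled 20 min after a single iv bolus in anaesthetized adrenalectomized rats (bilateral, dorsal approach under ether, 24 h recovery) or sham-operated SHR. Blood (2 ml) came from the optic sinus under ether and was spun at 5,000 × g for 10 min at 4°. Plasma (200 μl) received 20 ng DHBA internal standard and was adsorbed onto alumina with 30 min shaking. Vehicle-treated rats were controls, n=8, mean ± S.D.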

Rattus norvegicus [3] = test: Inhibition of noradrenaline release in sham operated anesthetized SHR rat plasma at 5 mg/kg, iv after 20 mins; type: functional; in short: as §2
Rattus norvegicus [4] = test: Inhibition of noradrenaline release in sham operated anesthetized SHR rat plasma at 10 mg/kg, iv after 20 mins; type: functional; in short: as §2
Rattus norvegicus [5] = test: Inhibition of noradrenaline release in sham operated anesthetized SHR rat plasma at 15 mg/kg, iv after 20 mins; type: functional; in short: as §2
Rattus norvegicus [6] = test: Inhibition of noradrenaline release in adrenalectomized anesthetized SHR rat plasma at 1 mg/kg, iv after 20 mins; type: functional; in short: as §2
Rattus norvegicus [7] = test: Inhibition of noradrenaline release in adrenalectomized anesthetized SHR rat plasma at 5 mg/kg, iv after 20 mins; type: functional; in short: as §2
Rattus norvegicus [8] = test: Inhibition of noradrenaline release in adrenalectomized anesthetized SHR rat plasma at 10 mg/kg, iv after 20 mins; type: functional; in short: as §2
Rattus norvegicus [9] = test: Inhibition of noradrenaline release in adrenalectomized anesthetized SHR rat plasma at 15 mg/kg, iv after 20 mins; type: functional; in short: as §2
Rattus norvegicus [10] = test: Antihypertensive activity in sham operated anesthetized SHR rat assessed as reduction of mean blood pressure at 1 mg/kg, iv; type: functional; in short: as §1
Rattus norvegicus [11] = test: Antihypertensive activity in sham operated anesthetized SHR rat assessed as reduction of mean blood pressure at 5 mg/kg, iv; type: functional; in short: as §1
Rattus norvegicus [12] = test: Antihypertensive activity in sham operated anesthetized SHR rat assessed as reduction of mean blood pressure at 10 mg/kg, iv; type: functional; in short: as §1
Rattus norvegicus [13] = test: Antihypertensive activity in sham operated anesthetized SHR rat assessed as reduction of mean blood pressure at 15 mg/kg, iv; type: functional; in short: as §1
Rattus norvegicus [14] = test: Antihypertensive activity in adrenalectomized anesthetized SHR rat assessed as reduction of mean blood pressure at 1 mg/kg, iv; type: functional; in short: as §1
Rattus norvegicus [15] = test: Antihypertensive activity in adrenalectomized anesthetized SHR rat assessed as reduction of mean blood pressure at 5 mg/kg, iv; type: functional; in short: as §1
Rattus norvegicus [16] = test: Antihypertensive activity in adrenalectomized anesthetized SHR rat assessed as reduction of mean blood pressure at 15 mg/kg, iv; type: functional; in short: as §1
Rattus norvegicus [17] = test: Vasorelaxation activity in SHR rat assessed as reduction of methoxamine-induced mean arterial blood pressure at 5 mg/kg, iv after 20 mins; type: functional
Rattus norvegicus [18] = test: Vasorelaxation activity in SHR rat assessed as reduction of methoxamine-induced mean arterial blood pressure at 10 mg/kg, iv after 20 mins; type: functional
Rattus norvegicus [19] = test: Vasorelaxation activity in SHR rat assessed as reduction of methoxamine-induced mean arterial blood pressure at 15 mg/kg, iv after 20 mins; type: functional
Rattus norvegicus [20] = test: Vasorelaxation activity in SHR rat assessed as reduction of Bay-K 8644-induced mean arterial blood pressure at 5 mg/kg, iv after 20 mins; type: functional
Rattus norvegicus [21] = test: Antihypertensive activity in SHR rat assessed as changes in tail arterial mean blood pressure at 1 mg/kg, iv; type: functional, Artery
In short: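 Conscious SHR (250–280 g) with systemic pressure above 180 mm Hg, given a single bolus in Locke-Ringer solution into the cannulated femoral vein over 20 sec. Tail arterial mean pressure was taken by indirect tail-cuff with a photoelectric pulse sensor at 28 ± 1° without pre-warming, at 10-min intervals. Controls received vehicle.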

Rattus norvegicus [22] = test: Vasorelaxation activity in anesthetized normotensive rat assessed as reduction of Bay-K 8644-induced mean arterial blood pressure at 10 mg/kg, iv after 20 mins
Rattus norvegicus [23] = test: Vasorelaxation activity in anesthetized normotensive rat assessed as reduction of Bay-K 8644-induced mean arterial blood pressure at 15 mg/kg, iv after 20 mins
Rattus norvegicus [24] = test: Antihypertensive activity in SHR rat assessed as reduction in pentobarbitol-induced increase in blood pressure at 0.1 mg/kg, iv; type: functional
In short: (§3)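 SHR rats (250–280 g) with systemic pressure above 180 mm Hg were used. Compound in Locke-Ringer solution was given as a single iv bolus over 20 sec into a cannulated femoral vein. Pressure was read by indirect tail-cuff with a photoelectric pulse sensor at 28 °C without pre-warming, every 10 min, versus pre-dose control. Controls received vehicle. Activity required a significant fall lasting at least 30 min.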

Rattus norvegicus [25] = test: Antihypertensive activity in iv dosed SHR rat assessed as changes in tail arterial mean blood pressure relative to control; type: functional, organism-based; settings: Artery; in short: as §3
Rattus norvegicus [26] = test: Antihypertensive activity in iv dosed SHR rat assessed as reduction in pentobarbitol-induced increase in blood pressure; type: functional, organism-based
Rattus norvegicus [27] = test: Antihypertensive activity in SHR rat assessed as reversible inhibition of pentobarbitol-induced increase in blood pressure at 20 mg/kg after 2 hrs; type: functional, organism-based; set-up: dose 20 mg/kg; in short: as §3
Rattus norvegicus [28] = test: Antihypertensive activity in SHR rat assessed as changes in tail arterial mean blood pressure at 5 mg/kg, iv; type: functional, Artery; in short: as §3

COC(=O)C1=C(C)NC(C)=C(C(=O)OC)C1c1ccccc1[N+](=O)[O-] [NIFEDIPINE]
Activity (Rattus norvegicus [1]): 132.4 mmHg
Activity (Rattus norvegicus [2]): 2.37 pmol/mL
Activity (Rattus norvegicus [3]): 2.04 pmol/mL
Activity (Rattus norvegicus [4]): 1.62 pmol/mL
Activity (Rattus norvegicus [5]): 1.28 pmol/mL
Activity (Rattus norvegicus [6]): 2.04 pmol/mL
Activity (Rattus norvegicus [7]): 1.76 pmol/mL
Activity (Rattus norvegicus [8]): 1.49 pmol/mL
Activity (Rattus norvegicus [9]): 1.12 pmol/mL
Activity (Rattus norvegicus [10]): 168.4 mmHg
Activity (Rattus norvegicus [11]): 151.2 mmHg
Activity (Rattus norvegicus [12]): 140.9 mmHg
Activity (Rattus norvegicus [13]): 118.7 mmHg
Activity (Rattus norvegicus [14]): 161.1 mmHg
Activity (Rattus norvegicus [15]): 143.8 mmHg
Activity (Rattus norvegicus [16]): 110.4 mmHg
Activity (Rattus norvegicus [17]): 36.3 mmHg
Activity (Rattus norvegicus [18]): 29.8 mmHg
Activity (Rattus norvegicus [19]): 17.1 mmHg
Activity (Rattus norvegicus [20]): 34.1 mmHg
Activity (Rattus norvegicus [21]): 10.8 mmHg
Activity (Rattus norvegicus [22]): 23.6 mmHg
Activity (Rattus norvegicus [23]): 14.3 mmHg

COc1cc2nc(N3CCN(C(=O)c4ccco4)CC3)nc(N)c2cc1OC [PRAZOSIN]
Activity (Rattus norvegicus [24]): 31.4 mmHg

O=C(OC[C@H]1O[C@@H](O)[C@H](O)[C@@H](O)[C@@H]1O)c1cc(O)c(O)c(O)c1
Activity (Rattus norvegicus [25]): Dose-dependent effect
Activity (Rattus norvegicus [26]): Active
Activity (Rattus norvegicus [27]): Active
Activity (Rattus norvegicus [28]): 29.6 mmHg
Activity (Rattus norvegicus [21]): 17.3 mmHg
